The values that follow come from ChEMBL document CHEMBL1137471, “Dihydroxypyridopyrazine-1,6-dione HIV-1 integrase inhibitors” (Bioorg Med Chem Lett, 2007).

Bounds are passed on as bounds.

The target in data set [1] is Human immunodeficiency virus type 1 integrase (Human immunodeficiency virus 1, UniProt Q7ZJM1). Kind of data set: Inhibition of HIV1 recombinant integrase strand transfer activity. A digest of the protocol:
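Strand transfer by recombinant HIV-1 integrase (0.1 µM) preassembled on immobilized oligonucleotides. Inhibition is relative to a no-inhibitor control run in quadruplicate and averaged, with background subtracted. IC50 given as mean of three experiments with standard deviation.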

Data set [2] relates to Human immunodeficiency virus 1. In words: Antiviral activity against HIV1 3B infected in human MT4 cells assessed as inhibition of replication after 3 days by ELISA. The following applies: Human immunodeficiency virus 1, 3B, MT4, 72 h; read-out: CIC95. The data set is classed as functional. On the technique in general: An ELISA detects its analyte on a solid surface through an enzyme-linked reagent.

A further data set concerns MT4. In words: Cytotoxicity against human MT4 cells upto 20 uM after 24 hrs. The class given is cell-based. The conditions noted are these: mt4, 24 h.
Data set [3] has as its system Liver. Kind of data set: Protein binding in rat liver after 24 hrs. The data set is classed as ADME, tissue-based. A digest of the protocol: (§1)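 [14C]-labelled compound given to rats in vivo. Irreversibly bound radioactivity measured in plasma and liver at 2, 6 and 24 h, expressed as pmol equiv/mg protein.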
The test system of data set [4] is Liver. Kind of data set: Protein binding in rat liver after 6 hrs. The class given is ADME, tissue-based. A digest of the protocol:
as §1

Data set [5] concerns Plasma. In words: Protein binding in rat plasma after 24 hrs. The class given is ADME, cell-free. A digest of the protocol: as §1
The test system of data set [6] is Liver. In words: Protein binding in rat liver after 2 hrs. The data set is classed as ADME, tissue-based. A digest of the protocol:
as §1

Data set [7] relates to Plasma. In words: Protein binding in rat plasma after 6 hrs. The class given is ADME, cell-free. A digest of the protocol:
as §1

The subject of data set [8] is Plasma. In words: Protein binding in rat plasma after 2 hrs. The class given is ADME, cell-free. A digest of the protocol: as §1
The subject of data set [9] is Liver microsomes. In words: Protein binding in human liver microsomes per 60 mins in presence of NADPH. The data set is classed as ADME, Microsome. The following applies: 1 h. A digest of the protocol:
(§2)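 [14C]-labelled compound incubated with rat or human liver microsomes, with or without NADPH. Irreversibly bound radioactivity expressed as pmol equiv/mg/60 min.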
In general terms: Liver microsomes are a subcellular fraction often used to study metabolism.

The test system of data set [10] is Liver microsomes. Kind of data set: Protein binding in human liver microsomes per 60 mins in absence of NADPH. The data set is classed as ADME, Microsome. The following applies: 1 h. A digest of the protocol: as §2
Data set [11] deals with Liver microsomes. In words: Protein binding in rat liver microsomes per 60 mins in presence of NADPH. The data set is classed as ADME, Microsome. The following applies: 1 h. A digest of the protocol: as §2
Data set [12] deals with Liver microsomes. Kind of data set: Protein binding in rat liver microsomes per 60 mins in absence of NADPH. The data set is classed as ADME, Microsome. The following applies: 1 h. A digest of the protocol: as §2
The nature of data set [13]: Bioavailability in rat at 10 mg/kg, po. The class given is ADME, organism-based. The following applies: in vivo. A digest of the protocol: (§3)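 Rats dosed orally at 10 mg/kg as a solution in 1% aqueous methylcellulose. Plasma sampled through 24 h.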
Another data set is filed under the species Rattus norvegicus. In words: Plasma concentration in rat after 2 to 24 hrs. The data set is classed as ADME, organism-based. The following applies: in vivo. A digest of the protocol: as §3

Human immunodeficiency virus type 1 integrase, sequence (Q7ZJM1 whole entry): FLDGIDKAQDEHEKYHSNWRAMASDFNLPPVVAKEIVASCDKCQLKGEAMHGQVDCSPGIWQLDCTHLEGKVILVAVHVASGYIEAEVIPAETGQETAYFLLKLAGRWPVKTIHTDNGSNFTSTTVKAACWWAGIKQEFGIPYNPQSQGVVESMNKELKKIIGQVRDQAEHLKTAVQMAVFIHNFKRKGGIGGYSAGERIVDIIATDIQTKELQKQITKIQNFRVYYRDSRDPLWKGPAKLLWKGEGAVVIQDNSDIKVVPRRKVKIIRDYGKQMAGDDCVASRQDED

As a reminder, the IC50 is the concentration at which inhibition is half-maximal. As to `O=c1c2c(O)c(O)cc(=O)n2ccn1Cc1ccc(F)cc1`, in data set [1], the IC50 was determined as 40 nM.

As for `O=C1c2c(O)c(O)cc(=O)n2CCN1Cc1cccc(Cl)c1`, the IC95 in [2] was 0.5 µM. In data set [1], the IC50 amounted to 40 nM. In the data set with MT4, the Activity entry is listed as “Non-toxic”.

In the case of `O=C1c2[14c](O)[14c](O)cc(=O)n2CCN1Cc1ccc(F)cc1`, the PPB in the data set with Liver [3], with Liver [4], in the data set with Plasma [5], with Liver [6], in the data set with Plasma [7] and with Plasma [8] was under 5 pmolequiv/mg in each case. Besides, the Activity is reported as 19.6 pmolequiv/mg with Liver microsomes [9], 15.2 pmolequiv/mg in the data set with Liver microsomes [10], 24.2 pmolequiv/mg in the data set on Liver microsomes [11] and 24.7 pmolequiv/mg in the data set with Liver microsomes [12].

With `O=C1c2c(O)c(O)c(I)c(=O)n2CCN1Cc1ccc(F)cc1`, the IC95 in [2] is over 1 µM. In addition, the IC50 in data set [1] is 20 nM. The Activity entry in the data set with MT4 is “Non-toxic”.

As to `O=C1c2c(O)c(O)cc(=O)n2CCN1Cc1ccccc1`, the IC95 in data set [2] worked out at 2.5 µM. For the same compound, the IC50 in data set [1] is 230 nM. In addition, in the data set with MT4, the Activity entry is given as “Non-toxic”.

For the compound `O=C1c2c(O)c(O)cc(=O)n2CCN1Cc1ccc(F)c(Cl)c1`, the IC95 in data set [2] was 0.25 µM. In data set [1], the IC50 stood at 40 nM. Moreover, the Activity entry with MT4 is “Non-toxic”.

As to `O=C1c2c(O)c(O)c(Br)c(=O)n2CCN1Cc1ccc(F)cc1`, in data set [2], the IC95 is 1 µM. In addition, the IC50 in data set [1] turned out to be 30 nM. In addition, the Activity result in the data set with MT4 is listed as “Non-toxic”.

In the case of `O=C1c2c(O)c(O)cc(=O)n2CCCN1Cc1ccc(F)cc1`, in data set [1], the IC50 came to 1040 nM.

As for `N#Cc1c(O)c(O)c2n(c1=O)CCN(Cc1ccc(F)cc1)C2=O`, in [2], the IC95 was over 1 µM. For the same compound, the IC50 in data set [1] was 20 nM. Besides, in the data set on MT4, the Activity result is “Non-toxic”.

The bioavailability is dose-corrected exposure relative to a reference, in per cent. Lower therefore signals little systemic uptake. Take `O=C1c2c(O)c(O)cc(=O)n2CCN1Cc1ccc(F)cc1`: the IC95 in data set [2] was 0.31 µM. Further, in data set [1], the IC50 is 100 nM. Besides, in the data set with MT4, the Activity result is on record as “Non-toxic”. Also, the bioavailability in [13] worked out at 69%. Also, the concentration in the data set filed under Rattus norvegicus stood at 500 nM.

For the compound `O=C1c2c(O)c(O)cc(=O)n2CCN1Cc1ccccc1Cl`, the IC95 in [2] is over 1 µM. In addition, the IC50 in data set [1] came out at 370 nM. Moreover, the Activity result with MT4 is “Non-toxic”.

In the case of `O=C1c2c(O)c(O)cc(=O)n2CCN1Cc1ccc(Cl)cc1`, the IC95 in [2] stood at 1 µM. In addition, the IC50 in data set [1] came to 380 nM. For the same compound, the Activity entry in the data set with MT4 is on record as “Non-toxic”.
